Data reported in the array DNA melting data of Ke et al. (doi:10.1101/2024.01.08.574731).

What was measured:
[1] = folding enthalpy; higher = less favourable; fluorescence melt of hairpins on a sequencing array, two-state fit; settings: sodium 0.088 M
Summary of the method: (§1)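 Cy3 signals were normalised both to pre-quench Cy3 and to control constructs. They came from library hairpins carrying annealed Cy3 and quencher oligos on a sequenced MiSeq flow cell, imaged in 50 mM Na-HEPES pH 8.0, 25 mM NaCl, in 2.5 °C steps up to 60 °C. Bootstrapped two-state fits gave melting temperature and folding enthalpy, and four replicates were combined by inverse variance. Fitted temperatures were then raised by 9.35 °C to match UV melts.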

[2] = melting temperature; fluorescence melt of hairpins on a sequencing array, two-state fit, raised by 9.35 °C to match UV melts; settings: sodium 0.088 M
Summary of the method: as §1

GGCGGCGAAAGCCGTGCC ((((((....)))..)))
folding enthalpy [1]: -10.1 kcal/mol
Tm [2]: 57.7 °C

GGCGGCGGAAACGCCACC ((.((((....)))).))
folding enthalpy [1]: -27.5 kcal/mol
Tm [2]: 63.7 °C

GGCGGGACGAAAGTCGCC (((..(((....))))))
folding enthalpy [1]: -28.6 kcal/mol
Tm [2]: 59.5 °C

GGCGGGGGAAACTCCGCC (((((.(....).)))))
folding enthalpy [1]: -38 kcal/mol
Tm [2]: 67.7 °C

GGCGGTGGAAACACTGCC (((.(((....))).)))
folding enthalpy [1]: -47.3 kcal/mol
Tm [2]: 61.6 °C

GGCGGTGGAAACGTCGCC ((((..(....)..))))
folding enthalpy [1]: -33.8 kcal/mol
Tm [2]: 53.9 °C

GGCGTAACGAAAGTTGCC (((..(((....))))))
folding enthalpy [1]: -25.3 kcal/mol
Tm [2]: 48.9 °C

GGCGTACGAAAGTAGGCC (((.(((....))).)))
folding enthalpy [1]: -36.6 kcal/mol
Tm [2]: 64.1 °C

GGCGTAGCGAAAGCTGCC (((..(((....))))))
folding enthalpy [1]: -21.9 kcal/mol
Tm [2]: 55.3 °C

GGCGTAGGAAACTACACC ((.((((....)))).))
folding enthalpy [1]: -29.1 kcal/mol
Tm [2]: 44.4 °C

GGCGTAGGAAACTACGTC (.(((((....))))).)
folding enthalpy [1]: -34.7 kcal/mol
Tm [2]: 52.4 °C

GGCGTAGGAAACTGCGCC ((((.((....)).))))
folding enthalpy [1]: -48.8 kcal/mol
Tm [2]: 62.3 °C

GGCGTCCGAAAGGAAGCC (((.(((....))).)))
folding enthalpy [1]: -34.7 kcal/mol
Tm [2]: 67 °C

GGCGTCCGAAAGGAGCC (((.(((....))))))
folding enthalpy [1]: -25.9 kcal/mol
Tm [2]: 59.5 °C

GGCGTCGAAAGACAGCC ((((((....))).)))
folding enthalpy [1]: -34.3 kcal/mol
Tm [2]: 63.7 °C

GGCGTCGAAAGACCGGCC ((((((....)))..)))
folding enthalpy [1]: -19.4 kcal/mol
Tm [2]: 51 °C

GGCGTCGAAAGACGCGCC ((((((....)))..)))
folding enthalpy [1]: -6.87 kcal/mol
Tm [2]: 62.7 °C

GGCGTCGAAAGACTAGCC ((((((....)))..)))
folding enthalpy [1]: -34 kcal/mol
Tm [2]: 54.5 °C

GGCGTCTCGAAAGAGGCC (((..(((....))))))
folding enthalpy [1]: -33.3 kcal/mol
Tm [2]: 53 °C

GGCGTGGGAAACCGTGCC (((..((....))..)))
folding enthalpy [1]: -32.1 kcal/mol
Tm [2]: 49.1 °C

GGCGTTGGAAACAGTGCC (((..((....))..)))
folding enthalpy [1]: -28.2 kcal/mol
Tm [2]: 42.6 °C

GGCGTTGGAAACGACGTC (.(((.(....).))).)
folding enthalpy [1]: -29.8 kcal/mol
Tm [2]: 58.1 °C

GGCGTTGGAAACGATGCC (((.(.(....).).)))
folding enthalpy [1]: -24.9 kcal/mol
Tm [2]: 48 °C

GGCTAAGGAAACTCAGCC ((((.((....)).))))
folding enthalpy [1]: -27.3 kcal/mol
Tm [2]: 38.1 °C

GGCTACGAAAGTAAGCC ((((((....))).)))
folding enthalpy [1]: -36.3 kcal/mol
Tm [2]: 58.4 °C

GGCTACGAAAGTAATGCC ((((((....)))..)))
folding enthalpy [1]: -22.6 kcal/mol
Tm [2]: 46.9 °C

GGCTACGAAAGTACTGCC ((((((....)))..)))
folding enthalpy [1]: -22.7 kcal/mol
Tm [2]: 39.6 °C

GGCTACGAAAGTAGGCC ((((((....))).)))
folding enthalpy [1]: -17.3 kcal/mol
Tm [2]: 57.6 °C

GGCTACGAAAGTAGTGCC ((((((....)))..)))
folding enthalpy [1]: -16.6 kcal/mol
Tm [2]: 46.7 °C

GGCTACGGAAACGTAGTC (.(((((....))))).)
folding enthalpy [1]: -28.9 kcal/mol
Tm [2]: 53.6 °C

GGCTACTCGAAAGAGGCC (((..(((....))))))
folding enthalpy [1]: -30 kcal/mol
Tm [2]: 45.7 °C

GGCTAGCGAAAGCTCGCC (((.(((....))).)))
folding enthalpy [1]: -36.3 kcal/mol
Tm [2]: 58.8 °C

GGCTAGGGAAACCTAACC ((.((((....)))).))
folding enthalpy [1]: -30.3 kcal/mol
Tm [2]: 35.2 °C

GGCTAGGGAAACCTAGTC (.(((((....))))).)
folding enthalpy [1]: -41.7 kcal/mol
Tm [2]: 48.8 °C

GGCTATCGAAAGATGGCC (((.(((....))).)))
folding enthalpy [1]: -52.3 kcal/mol
Tm [2]: 59.8 °C

GGCTATGGAAACATAACC ((.((((....)))).))
folding enthalpy [1]: -25.7 kcal/mol
Tm [2]: 34.4 °C

GGCTATGGAAACATAGTC (.(((((....))))).)
folding enthalpy [1]: -34.7 kcal/mol
Tm [2]: 46.5 °C

GGCTCACCGAAAGGTGCC (((..(((....))))))
folding enthalpy [1]: -10.9 kcal/mol
Tm [2]: 39.6 °C

GGCTCACGAAAGTGCGCC (((.(((....))).)))
folding enthalpy [1]: -50.9 kcal/mol
Tm [2]: 58.4 °C

GGCTCAGGAAACTGAACC ((.((((....)))).))
folding enthalpy [1]: -32.3 kcal/mol
Tm [2]: 41.8 °C

GGCTCAGGAAACTGAGTC (.(((((....))))).)
folding enthalpy [1]: -40.2 kcal/mol
Tm [2]: 52.6 °C

GGCTCCGAAAGGACAGCC ((((((....)))..)))
folding enthalpy [1]: -23.1 kcal/mol
Tm [2]: 50.6 °C

GGCTCCGAAAGGACTGCC ((((((....)))..)))
folding enthalpy [1]: -19.1 kcal/mol
Tm [2]: 47.6 °C

GGCTCCGAAAGGAGTGCC ((((((....)))..)))
folding enthalpy [1]: -14.5 kcal/mol
Tm [2]: 50 °C

GGCTCCGGAAACGAAGCC ((((.((....)).))))
folding enthalpy [1]: -40.4 kcal/mol
Tm [2]: 50.7 °C

GGCTCCGGAAACGGGGCC (((.(((....))).)))
folding enthalpy [1]: -50.7 kcal/mol
Tm [2]: 67.5 °C

GGCTCTCGAAAGAGGGCC (((.(((....))).)))
folding enthalpy [1]: -39.3 kcal/mol
Tm [2]: 64.7 °C

GGCTCTGCGAAAGCAGCC (((..(((....))))))
folding enthalpy [1]: -9.66 kcal/mol
Tm [2]: 40.6 °C

GGCTCTGGAAACAGAACC ((.((((....)))).))
folding enthalpy [1]: -35.1 kcal/mol
Tm [2]: 42.3 °C

GGCTCTGGAAACAGAGTC (.(((((....))))).)
folding enthalpy [1]: -35.7 kcal/mol
Tm [2]: 52.8 °C

GGCTCTTCGAAAGAAGCC (((..(((....))))))
folding enthalpy [1]: -16.3 kcal/mol
Tm [2]: 37.6 °C

GGCTGAGAAATCAGCC ((((((....))))))
folding enthalpy [1]: -34.3 kcal/mol
Tm [2]: 65.7 °C

GGCTGCCGAAAGGCCGCC (((.(((....))).)))
folding enthalpy [1]: -18.5 kcal/mol
Tm [2]: 65 °C

GGCTGCGAAAGCAAGGCC ((((((....)))..)))
folding enthalpy [1]: -18.5 kcal/mol
Tm [2]: 55.8 °C

GGCTGCGGAAACGCAACC ((.((((....)))).))
folding enthalpy [1]: -22.3 kcal/mol
Tm [2]: 54.7 °C

GGCTGCGGAAACGCGGTC (.(.(((....))).).)
folding enthalpy [1]: -28.7 kcal/mol
Tm [2]: 53.1 °C

GGCTGCGGAAACGTGGCC (((..((....))..)))
folding enthalpy [1]: -45.6 kcal/mol
Tm [2]: 56.5 °C

GGCTGGGGAAACCTAGCC ((((.((....)).))))
folding enthalpy [1]: -42.8 kcal/mol
Tm [2]: 56.2 °C

GGCTGGTCGAAAGACGCC (((..(((....))))))
folding enthalpy [1]: -27 kcal/mol
Tm [2]: 52.1 °C

GGCTGTGGAAACATAGCC ((((.((....)).))))
folding enthalpy [1]: -43.4 kcal/mol
Tm [2]: 53.5 °C

GGCTGTGGAAACATGGCC (((..((....))..)))
folding enthalpy [1]: -32.6 kcal/mol
Tm [2]: 49.5 °C

GGCTGTGGAAACGTAGCC ((((..(....)..))))
folding enthalpy [1]: -29.9 kcal/mol
Tm [2]: 48.9 °C

GGCTTAACGAAAGTTGCC (((..(((....))))))
folding enthalpy [1]: -21.8 kcal/mol
Tm [2]: 45.5 °C

GGCTTAGAAATAAGCC ((((((....))))))
folding enthalpy [1]: -33.4 kcal/mol
Tm [2]: 55.4 °C

GGCTTCCCGAAAGGGGCC (((..(((....))))))
folding enthalpy [1]: -17.7 kcal/mol
Tm [2]: 48.2 °C

GGCTTCCGAAAGGACGCC (((.(((....))).)))
folding enthalpy [1]: -42 kcal/mol
Tm [2]: 57.2 °C

GGCTTCGAAAGAATAGCC ((((((....)))..)))
folding enthalpy [1]: -27.6 kcal/mol
Tm [2]: 45.3 °C

GGCTTCGGAAACGAAGTC (.(((((....))))).)
folding enthalpy [1]: -30.1 kcal/mol
Tm [2]: 53.5 °C
